For assay [1], the system named is Mycobacterium tuberculosis. As to the kind of experiment: Antimycobacterial activity against rifampicin/isoniazid-susceptible Mycobacterium tuberculosis H37Rv ATCC 27294 at 6.25 ug/ml after 5 days by microplate alamar blue assay. It counts as functional. The settings on record: H37Rv ATCC 27294, 120 h. Summed up:
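M. tuberculosis H37Rv (ATCC 27294, rifampicin- and isoniazid-susceptible) screened by Microplate Alamar Blue Assay at a single concentration of 6.25; read-out is % growth inhibition. Compounds showing fluorescence were instead tested in the BACTEC 460 radiometric system.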

The test system of assay [2] is Mycobacterium tuberculosis. As to the kind of experiment: Antimycobacterial activity against rifampicin/isoniazid-susceptible Mycobacterium tuberculosis H37Rv ATCC 27294 by BACTEC 460 radiometric method. In kind it is functional, organism-based. Summed up:
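Radiometric BACTEC 460 growth test on H37Rv (ATCC 27294). Compounds reaching at least 90% inhibition at 6.25 were retested at the lower concentrations 3.125 and 1.0, with % inhibition recorded. […] Isoniazid served as the reference standard.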

SMILES strings stand for the structures. Values after ≈ are worked out from the molar mass of the structure shown.

For the compound `NNC(=O)c1cc(C23CC4CC(CC(C4)C2)C3)c2ccccc2n1`, the inhibition at 6.25 µg/mL in assay [1] worked out at 99%. Turning to `CC(C)(C)OC(=O)N[C@@H](Cc1ccc(OCc2ccccc2)cc1)C(=O)NNC(=O)c1cc(C23CC4CC(CC(C4)C2)C3)c2ccccc2n1`, 12.9 µM corresponded to half-maximal inhibition in assay [2] (IC50). For the same compound, testing at 6.25 µg/mL in assay [1] gave an inhibition of 42%. In assay [1], `NC(=O)c1cc(C23CC4CC(CC(C4)C2)C3)c2ccccc2n1` gave an inhibition at 6.25 µg/mL of 98%.

The compound `C[C@H](NC(=O)OC(C)(C)C)C(=O)NNC(=O)c1cc(C23CC4CC(CC(C4)C2)C3)c2ccccc2n1` gave an IC50 in assay [2] of 1.74 µM. The same compound showed an inhibition at 6.25 µg/mL in assay [1] of 88%. `N[C@@H](Cc1c[nH]cn1)C(=O)NNC(=O)c1cc(C23CC4CC(CC(C4)C2)C3)c2ccccc2n1` showed an IC50 in assay [2] of 1.86 µM. Also, the inhibition at 6.25 µg/mL in assay [1] is 88%. For the compound `NCC(=O)NNC(=O)c1cc(C23CC4CC(CC(C4)C2)C3)c2ccccc2n1`, the IC50 in assay [2] was 30.2 µM. In addition, the inhibition at 6.25 µg/mL in assay [1] was found to be 35%. Turning to `CC(C)(C)OC(=O)N[C@@H](Cc1ccccc1)C(=O)NNC(=O)c1cc(C23CC4CC(CC(C4)C2)C3)c2ccccc2n1`, the IC50 in assay [2] is 1.95 µM. Besides, in assay [1], the inhibition at 6.25 µg/mL was determined as 85%. In assay [2], `CSCC[C@H](NC(=O)OC(C)(C)C)C(=O)NNC(=O)c1cc(C23CC4CC(CC(C4)C2)C3)c2ccccc2n1` had an IC50 of 8.91 µM. In assay [1], this compound yielded an inhibition at 6.25 µg/mL of 56%. Taken in the same sequence, the figures for `CCC(C)[C@H](NC(=O)OC(C)(C)C)C(=O)NNC(=O)c1cc(C23CC4CC(CC(C4)C2)C3)c2ccccc2n1` (stereo partly drawn) were 1.29 µM and 90%. Taken in the same sequence, the figures for `CC(C)(C)OC(=O)NCCC[C@H](NC(=O)OC(C)(C)C)C(=O)NNC(=O)c1cc(C23CC4CC(CC(C4)C2)C3)c2ccccc2n1` were 3.09 µM and 75%. For the compound `NC(=O)CC[C@H](N)C(=O)NNC(=O)c1cc(C23CC4CC(CC(C4)C2)C3)c2ccccc2n1`, it took 17 µM to reach half-maximal inhibition in assay [2] (IC50). In assay [1], at 6.25 µg/mL the inhibition was 45%. In assay [2], `NCCC[C@H](N)C(=O)NNC(=O)c1cc(C23CC4CC(CC(C4)C2)C3)c2ccccc2n1` gave an IC50 of 40.7 µM. In assay [1], this compound had an inhibition at 6.25 µg/mL of 26%. `CC(C)C[C@H](NC(=O)OC(C)(C)C)C(=O)NNC(=O)c1cc(C23CC4CC(CC(C4)C2)C3)c2ccccc2n1` showed an IC50 in assay [2] of 1.29 µM. This compound also returned an inhibition at 6.25 µg/mL in assay [1] of 90%. The compound `N[C@@H](Cc1c[nH]c2ccccc12)C(=O)NNC(=O)c1cc(C23CC4CC(CC(C4)C2)C3)c2ccccc2n1` had an IC50 in assay [2] of 9.77 µM. This compound also displayed an inhibition at 6.25 µg/mL in assay [1] of 56%. Compound `CCC(C)[C@H](N)C(=O)NNC(=O)c1cc(C23CC4CC(CC(C4)C2)C3)c2ccccc2n1` (stereo partly drawn) gave an IC50 in assay [2] of 4.79 µM. Further, in assay [1], the inhibition at 6.25 µg/mL came out at 75%. On the same counts, the results for `CC(C)(C)OC(=O)NCC(=O)NNC(=O)c1cc(C23CC4CC(CC(C4)C2)C3)c2ccccc2n1` are 8.71 µM and 60%. In turn, `CC(C)C[C@H](N)C(=O)NNC(=O)c1cc(C23CC4CC(CC(C4)C2)C3)c2ccccc2n1` had an IC50 in assay [2] of 4.79 µM. In assay [1], this compound had an inhibition at 6.25 µg/mL of 75%.

Take `N[C@@H](Cc1ccc(O)cc1)C(=O)NNC(=O)c1cc(C23CC4CC(CC(C4)C2)C3)c2ccccc2n1`: in assay [2], the IC50 is 13.8 µM. In addition, 6.25 µg/mL produced 48% inhibition in assay [1]. Take `N[C@@H](Cc1ccccc1)C(=O)NNC(=O)c1cc(C23CC4CC(CC(C4)C2)C3)c2ccccc2n1`: half-maximal inhibition in assay [2] (IC50) required 3.16 µM. For the same compound, the inhibition at 6.25 µg/mL in assay [1] stood at 81%. In the case of `CC(C)(C)OC(=O)N[C@@H](CCC(N)=O)C(=O)NNC(=O)c1cc(C23CC4CC(CC(C4)C2)C3)c2ccccc2n1`, the IC50 in assay [2] was 11 µM. In assay [1], this compound yielded an inhibition at 6.25 µg/mL of 51%. Turning to `C[C@H](N)C(=O)NNC(=O)c1cc(C23CC4CC(CC(C4)C2)C3)c2ccccc2n1`, inhibition in assay [2] was half-maximal at 22.9 µM (IC50). Further, the inhibition at 6.25 µg/mL in assay [1] worked out at 41%. In turn, `CSCC[C@H](N)C(=O)NNC(=O)c1cc(C23CC4CC(CC(C4)C2)C3)c2ccccc2n1` had an IC50 in assay [2] of 9.55 µM. Besides, in assay [1], testing at 6.25 µg/mL gave an inhibition of 59%. `NNC(=O)c1ccncc1` [ISONIAZID]: the MIC99 in assay [2] amounted to 1 µg/mL (≈ 7.29 µM).

Values taken from ChEMBL document CHEMBL1158356, “Synthesis, anti-tuberculosis activity and 3D-QSAR study of amino acid conjugates of 4-(adamantan-1-yl) group containing quinolines” (Eur J Med Chem, 2009).
